Screening results (PubChem)
This is a sample that favours compounds with a hit; in the whole collection about 4.3% have one here.
MC4R antagonist: blocks human MC4R cAMP signaling | MC4R-expressing cells, MTII-stimulated cAMP, LANCE TR-FRET | inhibition, % at 6.5 µM | hit rate 0.48% among 360,000;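 active = inhibition above its plate's cutoff, the mean of tested wells on that plate plus 3 SD, cut at about 29% in these data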;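 note: 0% = Melanotan II alone and 100% = Melanotan II plus saturating MCL0020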
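Material – human MC4R-expressing U2OS cells · Repeats – no replicates · Detection – TR-FRET with Eu-cAMP and labeled anti-cAMP, 671 nm · Times – compound 30 min, challenge 1 h, detection 1 h · Compound – single nominal compound dose of 6.5 µM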
TAAR1 antagonist: human TAAR1 antagonism; CHO RD-HGA16 TAAR1, Fluo-8 calcium fluorescence, antagonist; inhibition, % at 3 µM; hit rate 1.5% among 360,000;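 active = inhibition above a per-plate cutoff, the mean inhibition of test compounds on that plate plus 3 SD, cut at about 49% in these data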;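 note: 0% = DMSO plus EC80 beta-PEA response and 100% = DMSO alone without agonist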
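System: RD-HGA16 CHO cells with stable hTAAR1 and Gα16 | Probe or stimulus: EC80 β-phenethylamine stimulus | Dosing: 3 µM, single point | Times: Dye loading 75 min at 37 °C, then 30 min room temperature | Measured by: Fluo-8 calcium-sensitive fluorescence | Read-out basis: % inhibition of agonist calcium response | Replicates: n of 1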
HTR2A ag: agonists of mouse serotonin 5-HT2A receptor (HTR2A); CHO-K1 mHTR2A beta-arrestin complementation, luminescence; percent of 30 µM serotonin response; hit rate 0.66% among 360,000; P35363; activation, % at 7.6 µM;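 active = activation above a run cutoff, the mean activation of all tested compounds plus 3 SD, cut at about 14% in these data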;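 note: 0% = plate median of compound wells and 100% = 30 µM serotonin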
Target sequence (P35363 whole entry, looked up): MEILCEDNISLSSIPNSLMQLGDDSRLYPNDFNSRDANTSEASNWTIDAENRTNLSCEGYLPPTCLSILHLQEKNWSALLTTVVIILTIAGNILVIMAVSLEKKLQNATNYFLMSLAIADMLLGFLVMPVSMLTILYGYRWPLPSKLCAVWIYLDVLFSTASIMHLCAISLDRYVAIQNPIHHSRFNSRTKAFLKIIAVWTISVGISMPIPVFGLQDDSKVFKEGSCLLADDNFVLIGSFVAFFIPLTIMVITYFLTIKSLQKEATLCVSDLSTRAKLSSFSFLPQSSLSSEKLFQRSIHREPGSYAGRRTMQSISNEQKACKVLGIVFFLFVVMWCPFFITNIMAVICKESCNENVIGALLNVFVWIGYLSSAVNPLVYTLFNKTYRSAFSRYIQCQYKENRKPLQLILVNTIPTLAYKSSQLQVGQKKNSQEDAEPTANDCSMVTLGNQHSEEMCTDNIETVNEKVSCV
MC4R barr agon: human MC4R agonism via beta-arrestin | P32245 | hit rate 0.98% among 360,000 | activation, % at 8.9 µM | U2OS MC4R beta-arrestin complementation, luminescence; percent of melanotan II response, DMSO zero;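 active = activation above a per-plate cutoff, the mean activation of sample wells on that plate plus 3 SD, cut at about 8% in these data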
B2AR ag: activates human beta-2 adrenergic receptor causing internalization. hit rate 0.43% among 340,000. response, % (concentration not given with the values). Am2.2-beta2AR cells, FAP receptor internalization, flow cytometry. P07550;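 active = response above a set limit, near 3 SD of response in nonfluorescent compounds, cut at about 42% in these data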
TAAR1 agonist: agonists of human TAAR1. Q96RJ0. CHO RD-HGA16 TAAR1, Fluo-8 calcium fluorescence; vehicle wells 0%, saturating PEA agonist 100%. activation, % at 3 µM. hit rate 0.99% among 360,000. AID 624467;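 active = activation above the mean activation of all test compounds in the run plus 3 SD, cut at about 38% in these data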
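Test system: RD-HGA16 (CHO) cells co-expressing Gα16 and hTAAR1 / Benchmarks: DMSO vehicle as 0%, PEA at EC100 as 100% / Repeats: no replicates (n 1) / Measure: % activation from peak over basal fluorescence ratio, DMSO-to-PEA scaled / Timing: 17-24 h plating, Fluo-8 75 min 37 °C, 30 min RT / Technique: kinetic Fluo-8 calcium fluorescence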
An asterisk follows results filed as active; i = inactive; . = no result given.

SMILES	MC4R antagonist	TAAR1 antagonist	HTR2A ag	MC4R barr agon	B2AR ag	TAAR1 agonist
Cc1cccc(NC(=O)Cn2nnc(C(=O)NCc3cccs3)c2N)c1C	-6	-3	-4	9.0*	11	3
COc1ccc(Br)cc1/C=C/C(=O)c1ccc(NC(C)=O)cc1	-4	56*	3	-1	-11	13
COC(=O)C1=C(O)/C(=C\c2ccc(CNC(=O)C(=O)Nc3ccc(C)cc3)o2)N=C1C	13	-1	-1	0	56*	16
C=CC[C@@H](CC(=O)N(CCO)Cc1ccccc1)C(=O)N[C@H](COC(=O)[C@H](CC=C)CC(=O)OC(C)(C)C)Cc1c[nH]c2ccccc12	11	42	-4	2	-5	7
Cc1ccc(S(=O)(=O)NCC(=O)NCC2COc3ccccc3O2)cc1C (configuration not stated)	11	-11	-6	-3	-7	-2
COc1ccccc1CNCCS(=O)(=O)NCc1ccccc1	-5	-7	-1	-1	-13	0
Nn1c(SCc2cn3cc(Cl)ccc3n2)nnc1-c1ccncc1	2	-3	3	-1	-10	4
COC(=O)[C@]1(C)N[C@H](CN(C)S(=O)(=O)c2ccc(C(F)(F)F)cc2)[C@@H]2C(=O)N(C)C(=O)[C@@H]21	6	-1	1	-1	-7	1
CCN(CC(=O)Nc1ccc(OC)cc1)C(=O)C1CCN(C(=O)c2ccc(Cl)cc2)CC1	4	4	2	-2	5	4
COC(=O)C1=C(C)N(Cc2cccc(C(F)(F)F)c2)C(=NCc2cc(OC)c(OC)c(OC)c2)NC1c1ccccc1C(F)(F)F (configuration not stated)	.	6	.	.	.	3
C/C(=N\Nc1ccc([N+](=O)[O-])cc1)c1ccc(N2CCOCC2)cc1	4	42	-4	-1	14	11
NC(CCc1ccccc1)c1csc(NC(=O)NCC2CCCCC2)n1 (configuration not stated)	3	20	-10	8.7*	.	23
O=C(CNc1ccccc1OC(F)F)N1CCc2ccccc21	-1	24	-7	8.3*	-10	21
CCOC(=O)COc1ccc2ccccc2c1/C=C/[N+](=O)[O-]	12	36	0	-1	44*	37
CCc1ccc(Nc2n[n+](-c3ccccc3)c(-c3c(Cl)cccc3Cl)s2)cc1	15	92*	-18	0	80*	59*
O=C(O)CCC(=O)c1ccc2c(c1)OCCO2	-5	4	4	-1	4	-1
Cc1ccc(Cl)cc1N1CCN(C(=O)CCS(=O)(=O)c2ccc3c(c2)NC(=O)CO3)CC1	0	63*	-4	-2	13	16
CCOc1ccc(OCC)c(NC(=O)CN(c2ccc(OC)cc2)S(=O)(=O)c2c(C)noc2C)c1	7	-21	-10	-2	10	-1
CCc1nc(NCCC(C)C)c2nnn(Cc3ccccc3)c2n1	5	-5	3	8.9*	-14	3
CCCc1c(-c2cccc(Cl)c2)ncn1CCc1ccccc1OC	.	53*	-5	.	.	19
CCc1ccc(Nc2n[n+](-c3ccccc3)c(-c3ccc(N(CC)CC)cc3)s2)cc1	11	50*	-9	2	i	50*
CC1=N/C(=C\c2ccc([N+](=O)[O-])cc2)C(=O)N1c1ccc(C)c(Cl)c1	.	5	.	.	.	-1
CCc1c(Cl)nc(N)nc1Nc1ccccc1Cl	13	-28	1	1	-7	3
CCOc1ccc(OCc2ccc(C(=O)N3CCc4ccccc4C3)o2)cc1	3	1	15*	1	0	17
Cc1cnc(C(=O)OCC(=O)Nc2ccc(Br)c(C)c2)cn1	10	-16	11	-2	-9	19
SMILES	MC4R antagonist	TAAR1 antagonist	HTR2A ag	MC4R barr agon	B2AR ag	TAAR1 agonist
Cc1ccc(S(=O)(=O)N2[C@H](CC(=O)c3ccc(F)cc3)OC[C@@H]2C)cc1	.	-20	-4	.	.	-2
CN1C(=O)CSc2ccc(NC(=O)NCc3ccccc3)cc21	8	13	-4	0	0	2
O=C(O)c1ccc(NN=Cc2cc(=O)[nH]c(=O)[nH]2)cc1	-45	-7	1	0	-4	2
O=C(Nc1ccccc1)c1nc[nH]c1C(=O)NCCCCNC(=O)c1[nH]cnc1C(=O)Nc1ccccc1	8	57*	-4	1	10	21
COc1ccc(Cl)cc1NC(=O)C(C)OC(=O)C1=NNC(=O)CC1 (configuration not stated)	6	4	1	2	5	8
CCN(CC)c1ccc(C2C3CCCCC3(O)CCN2CC(=O)N2CCCCC2)cc1 (configuration not stated)	6	5	3	2	5	4
Cc1ccc2c(c1)NC(=O)CC(c1ccccc1)=N2	3	-17	-8	-2	-10	11
O=C(NCCc1ccc(F)cc1)C(=O)NCC1CCCN1S(=O)(=O)c1cccs1 (configuration not stated)	-17	61*	-2	-1	-2	33
COc1cc(C(=O)NNC(=S)NC(=O)c2ccc3c(c2)OCO3)cc(OC)c1OC	-10	-30	1	-1	0	44*
CCOC(=O)c1cnc(-n2nc(C)cc2C)[nH]c1=O	0	-4	-2	-1	-1	-4
C=C(C)C(COc1c2occc2cc2ccc(=O)oc12)OC(C)(C)C(O)COc1c2occc2cc2ccc(=O)oc12 (configuration not stated)	2	58*	4	0	-15	16
CCN(CC)C(=O)c1ccc2nc([C@@H]3O[C@H](CO)[C@H](O)[C@H](O)[C@H]3O)[nH]c2c1	8	4	-3	0	.	1
CC(C)(Cc1cccc(CC(C)(C)C(=O)O)c1)C(=O)O	3	6	-1	0	-4	3
CCOC(=O)NC(NCC(O)c1ccccc1)(C(F)(F)F)C(F)(F)F (configuration not stated)	0	56*	-2	0	0	67*
O=C(CCOc1ccccc1)Nc1ccc(Br)cc1	24	-13	-2	0	-11	-1
O=C(c1cnc(N2CCN(c3ncccn3)CC2)c2ccccc12)N1CCN(c2ccccn2)CC1	1	61*	-1	0	6	18
C[C@@H]1CNCCN1c1ccc(N2CCS(=O)(=O)CC2)c(C#N)c1	.	2	.	.	.	0
COc1ccc(OC)c(Nc2nc(-c3ccncc3)nc3ccccc23)c1	11	16	3	13*	2	3
Cc1ccccc1S(=O)(=O)Cc1ccc(C(=O)N2CCN(c3cccc(C)c3C)CC2)o1	-14	73*	2	1	17	26
